# Most compounds without a hit are left out; they make up all but 2.6% or so of the library.
# TCR CD3 inh – human TCR-CD3 binding inhibition | inhibition, % at 9.4 µM | TAMRA-labeled TCR probe fluorescence, biochemical | 360,000 compounds, 0.37% hits; in the data active = inhibition above about 19%;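 also: recombinant mutant TCR 2C K166C tagged with TAMRA read by polarization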
# PRMT1 FP inh – inhibitors of human PRMT1 | Q99873 | recombinant PRMT1, activity-based probe fluorescence polarization | inhibition, % at 2.79 µM | 370,000 compounds, 1.3% hits;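 active = inhibition above about 21% made by adding two undisclosed values, limit read from the data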
# Target sequence (Q99873 whole entry, looked up): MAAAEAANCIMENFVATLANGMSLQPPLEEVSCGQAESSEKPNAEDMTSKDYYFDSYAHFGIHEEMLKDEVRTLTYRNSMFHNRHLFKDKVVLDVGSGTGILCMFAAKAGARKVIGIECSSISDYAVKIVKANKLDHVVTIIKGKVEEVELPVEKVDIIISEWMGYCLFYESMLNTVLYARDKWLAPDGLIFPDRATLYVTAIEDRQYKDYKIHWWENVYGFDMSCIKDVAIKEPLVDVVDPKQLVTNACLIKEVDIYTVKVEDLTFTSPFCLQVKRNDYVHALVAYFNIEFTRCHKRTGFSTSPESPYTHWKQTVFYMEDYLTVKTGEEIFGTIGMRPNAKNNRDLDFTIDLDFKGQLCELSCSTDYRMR
# ABHD4 inh – inhibits mouse alpha/beta hydrolase domain 4 | Q8VD66 | purified mABHD4, FP-Rh probe fluorescence polarization | inhibition, % at 8.92 µM | 370,000 compounds, 0.54% hits | AID 720543;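 active = inhibition exceeding the mean over every tested compound plus 3 SD, cut at about 30% in these data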
#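 Material: mouse ABHD4 enzyme, wild type; Benchmarks: S159A mutant high control, sample median low control; Buffer or medium: HEPES pH 7.0, NaCl, Pluronic buffer; Signal: fluorescence polarization; Read-out: percent inhibition of probe binding, normalized to plate controls; Timing: pre-incubation 45 min, probe exposure 60 min, at 25 °C; Dosing: 8.92 µM, single dose.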
# SIAE inh – human SIAE inhibition, primary screen; Q9HAT2; 370,000 compounds, 0.69% hits; inhibition, % at 9.66 µM; SIAE FP-Rh probe binding, fluorescence polarization;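 active = inhibition above a cutoff: mean of compounds within the control limits plus 3 SD of those, cut at about 17% in these data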
# HTRA1 inhibitor – blocks human HTRA1 serine peptidase; AID 504803; inhibition, % at 5.96 µM; 340,000 compounds, 0.5% hits; recombinant HTRA1, FP-rhodamine activity-based probe, fluorescence polarization; in the data active = inhibition above about 36%
# SIAE confirm – human SIAE inhibition, confirmation; shares compounds with SIAE inh; SIAE FP-Rh activity-based probe, fluorescence polarization; inhibition, % at 9.66 µM; 2,300 compounds, 13% hits; AID 1117263;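 active = mean inhibition of the replicates above the hit cutoff set in the primary screen, cut at about 17% in these data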;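 also: inhibitors lower polarization as more probe stays unbound to SIAE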
# Hits are given with their value; n = inactive; x = no result shown.
SMILES,TCR CD3 inh,PRMT1 FP inh,ABHD4 inh,SIAE inh,HTRA1 inhibitor,SIAE confirm
O=C(O)c1cccc(NS(=O)(=O)c2ccc(Cl)c(C(=O)O)c2)c1,n,n,n,17.9,n,n
Cc1ccc(NC(=O)c2cc3ccccc3cc2O)cc1,n,n,n,n,n,x
COC(=O)C1=C(NC(=O)COc2ccc(Cl)cc2Cl)CCS1,n,n,n,20.3,n,n
COc1ccc(CCNC(=O)CCc2cc(OC)c(OC)c(OC)c2)cc1,n,n,n,n,n,x
c1ccc(COc2cccc(CNCc3cccnc3)c2)cc1,n,n,n,n,n,x
Cc1ccc(-n2c(SCC(=O)Nc3ccc(S(=O)(=O)Nc4cc(C)nc(C)n4)cc3)nnc2-c2ccncc2)cc1,x,n,n,n,x,x
CCOc1ccc(/C=N/NC(=O)c2cc3c(OC)cc(OC)c(OC)c3[nH]2)cc1,n,n,n,31,n,17
CN(Cc1ccccc1)C(=O)OCc1cn(Cc2cc(F)cc(F)c2)nn1,x,n,n,n,x,x
Nc1ccc2nc(-c3ccccn3)[nH]c2c1,n,n,n,51,n,n
COc1ccc(/C=N/Nc2nc(-c3cccc(S(=O)(=O)N4CCCC4)c3)cs2)cc1OC,n,n,n,n,n,x
CCN1CCN(Cc2nc3ccc([N+](=O)[O-])cc3c(=O)n2-c2ccc(OC)cc2OC)CC1,n,n,n,19.1,n,n
CC(=O)NC1CCCCN(Cc2cccc(F)c2)C1=O (stereo not given),x,n,n,n,x,x
COC(=O)[C@]12C[C@H](CC(=O)N3CCN(C(=O)C4CC4)CC3)C(=O)N(Cc3cccc4ccccc34)C1=C[C@H](C1CCCC1)O[C@@H]2C,x,n,n,n,x,x
O=C(OCc1cn(Cc2ccccc2)nn1)N1CCCC1,x,n,n,n,x,x
COc1ccc(N=C2SC(C(=O)O)CC(=O)N2C)cc1 (stereo not given),n,n,n,25.3,n,n
O=C(COC(=O)[C@@H]1CCCN1S(=O)(=O)c1ccc(Cl)cc1)NC12CC3CC(CC(C3)C1)C2,n,n,n,n,n,x
COC(=O)C1=C(C(=O)OC)SC(=C2C(=S)C(C)(C)N(C(=O)C(C)C)c3ccccc32)S1,n,n,n,n,n,x
N#Cc1ccccc1NCC(=O)N1CCN(S(=O)(=O)c2ccccc2)CC1,n,n,n,17.2,n,n
CN1CCCN(C(=O)CSc2nnc(-c3cccnc3)n2C2CCCCC2)CC1,x,n,n,n,x,x
Cc1ccc(-c2cc(-c3ccccc3)[nH]c(=S)c2C#N)cc1,n,n,n,n,n,x
CSc1cccc(NC(=S)N(CCN(C)C)C(C)c2ccccn2)c1 (stereo not given),n,n,n,n,n,x
COCc1cc(=O)[nH]c2cc(NC(=O)C(C)(C)CCl)c(C)cc12,n,n,n,97,n,n
Nc1nc2c(ncn2[C@@H]2O[C@H](C(=O)NC3CCCCC3)[C@@H](O)[C@H]2O)c(=O)[nH]1,n,n,n,48.6,x,42.6

# Assay outcomes: PubChem, The Scripps Research Institute Molecular Screening Center
